Experimental data from ChEMBL document CHEMBL4808192, “Synthesis and biological evaluation of novel imidazo[1,2-a]pyridine-oxadiazole hybrids as anti-proliferative agents: Study of microtubule polymerization inhibition and DNA binding” (Bioorg Med Chem, 2021).

Experiments:
Assay type in all cases: functional, cell-based
A549 = assay: Antiproliferative activity against human A549 cells assessed as reduction in cell viability incubated for 48 hrs by MTT assay; details: A549, 48 h
Summary of the method: (§1)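 Cells grown in medium with 10% FBS and 1% antibiotic-antimycotic at 37 °C, passaged at 80–90% confluence with 0.25% trypsin/1 mM EDTA. Seeded at 1000–4000 cells/well and grown overnight. Medium was then replaced and compounds added at various concentrations for 48 h. MTT (0.5 mg/mL) was added for 4 h at 37 °C, formazan dissolved in DMSO and absorbance read at 570 nm. IC50 is the 50% inhibitory concentration.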

PC-3 = assay: Antiproliferative activity against human PC-3 cells assessed as reduction in cell viability incubated for 48 hrs by MTT assay; details: PC-3, 48 h; summary of the method: as §1
DU-145 = assay: Antiproliferative activity against human DU-145 cells assessed as reduction in cell viability incubated for 48 hrs by MTT assay; details: DU-145, 48 h; summary of the method: as §1

| SMILES | IC50 (A549) [µM] | IC50 (PC-3) [µM] | IC50 (DU-145) [µM] |
| --- | --- | --- | --- |
| Cc1cccn2cc(-c3nnc(-c4ccc(Br)cc4)o3)nc12 | 34.7 | 37.8 | 38.9 |
| COc1ccc(-c2nnc(-c3cn4cccc(C)c4n3)o2)cc1 | 12.8 | 11.8 | 10.8 |
| COc1ccc(-c2nnc(-c3cn4ccccc4n3)o2)cc1 | 11.9 | 13.4 | 12.9 |
| COc1cc(-c2nnc(-c3cn4cccc(C)c4n3)o2)cc(OC)c1OC | 9.9 | 10.9 | 11.2 |
| c1ccc(-c2nnc(-c3cn4ccccc4n3)o2)cc1 | 23.4 | 22.2 | 23.4 |
| COc1cc([C@@H]2c3cc4c(cc3[C@H](O)[C@H]3COC(=O)[C@H]23)OCO4)cc(OC)c1OC [PODOFILOX] |  | 0.06 | 0.06 |
| Cc1cccn2cc(-c3nnc(-c4ccc(N(C)C)cc4)o3)nc12 | 12.3 | 11.6 | 10.8 |
| COc1ccc(-c2nnc(-c3cn4cccc(C)c4n3)o2)cc1OC | 10.9 | 11.5 | 11.8 |
